Each structure is given as a SMILES string. Numbered stars: 1 amine (or outer) side, 2 acyl side, 3 side chain; on linkers, the order of the positions; unused ones are H or OH. Bridge positions count the residues as written; N and C are the ends. Square brackets hold non-standard residues; d marks the D form. Peptide text beside a SMILES is read from it. I, II: the chains in the order shown. * marks the point of attachment. ξ: configuration not given here. Naphthalene(2,7-(OC3H6CO)2) = O=C(CCCOc1ccc2ccc(OCCCC(=O)[*:2])cc2c1)[*:1]; X1 = COC(=O)CCCOc1ccc2ccc(OCCCC(=O)*)cc2c1; Thr(3ξ) = CC(O)[C@H](N)C(=O)O

The target of one test is T1, Human immunodeficiency virus type 1 protease (Human immunodeficiency virus 1, UniProt Q72874). The test can be described thus: The compound was tested for HIV-1 protease inhibitory activity against plasmid pET9c-PR expressing HIV-1 protease.
Compound `CC(C)C[C@H](NC(=O)[C@@H](NC(=O)CCCOc1cccc(OCCCC(=O)N[C@H](C(=O)N[C@@H](CC(C)C)C(=O)N[C@H](C(=O)O)C(C)C)C(C)O)n1)C(C)O)C(=O)N[C@H](C(=O)O)C(C)C` (stereo not given in full) registered an IC50 of 34 µM.

With `CC(C)C[C@H](NC(=O)[C@@H](NC(=O)CCCOc1ccc2ccc(OCCCC(=O)N[C@H](C(=O)N[C@@H](CC(C)C)C(=O)N[C@H](C(=O)O)C(C)C)C(C)O)cc2c1)C(C)O)C(=O)N[C@H](C(=O)O)C(C)C` (stereo not given in full), the IC50 stood at 10 µM. Take `COC(=O)CCCOc1ccc2ccc(OCCCC(=O)N[C@H](C(=O)N[C@@H](CC(C)C)C(=O)N[C@H](C(=O)N[C@H](C(=O)OC)C(C)C)C(C)C)C(C)O)cc2c1` (stereo not given in full) (X1-[Thr(3ξ)]LVV-OMe): the IC50 came to 10 µM.

For `COC(=O)[C@@H](NC(=O)[C@H](CC(C)C)NC(=O)[C@@H](NC(=O)CCCOc1ccc2ccc(OCCCC(=O)N[C@H](C(=O)N[C@@H](CC(C)C)C(=O)N[C@H](C(=O)OC)C(C)C)C(C)C)cc2c1)C(C)C)C(C)C`, the 50% inhibitory concentration (IC50) came to 2 µM. The same measure, in the same setting: the result for `COC(=O)[C@@H](NC(=O)[C@H](CC(C)C)NC(=O)[C@@H](NC(=O)CCCOc1cccc(OCCCC(=O)N[C@H](C(=O)N[C@@H](CC(C)C)C(=O)N[C@H](C(=O)OC)C(C)C)C(C)C)n1)C(C)C)C(C)C` reads 3 µM. Still for that read-out and setting: the result for `COC(=O)[C@H](CC(C)C)NC(=O)[C@H](CC(C)C)NC(=O)CNC(=O)CCCOc1cccc(OCCCC(=O)NCC(=O)N[C@@H](CC(C)C)C(=O)N[C@@H](CC(C)C)C(=O)OC)n1` reads 16 µM; that for `COC(=O)[C@H](Cc1ccccc1)NC(=O)[C@H](CC(N)=O)NC(=O)[C@H](CC(C)C)NC(=O)[C@@H](NC(=O)CCCOc1cccc(OCCCC(=O)N[C@H](C(=O)N[C@@H](CC(C)C)C(=O)N[C@@H](CC(N)=O)C(=O)N[C@@H](Cc2ccccc2)C(=O)OC)C(C)O)n1)C(C)O` (stereo not given in full), 10 µM; that for `COC(=O)[C@H](Cc1ccccc1)NC(=O)[C@H](CC(N)=O)NC(=O)[C@H](CC(C)C)NC(=O)[C@@H](NC(=O)CCCOc1ccc2ccc(OCCCC(=O)N[C@H](C(=O)N[C@@H](CC(C)C)C(=O)N[C@@H](CC(N)=O)C(=O)N[C@@H](Cc3ccccc3)C(=O)OC)C(C)O)cc2c1)C(C)O` (stereo not given in full) (I: [Thr(3ξ)]LNF-OMe / II: [Thr(3ξ)]LNF-OMe; linker I:N-II:N via Naphthalene(2,7-(OC3H6CO)2)), 4.4 µM. Compound `CC[C@@H](C)[C@H](NC(=O)[C@@H](NC(=O)CCCOc1cccc(OCCCC(=O)N[C@H](C(=O)N[C@H](C(=O)N[C@H](C(=O)OC)C(C)C)[C@H](C)CC)C(C)O)n1)C(C)O)C(=O)N[C@H](C(=O)OC)C(C)C` (stereo not given in full) had an IC50 of 4.2 µM.

The next test deals with T1, Human immunodeficiency virus type 1 protease. Kind of test: Inhibition of plasmid pET9c-PR expressing HIV-1 protease (No inhibition).
With `CC(C)C[C@H](NC(=O)[C@@H](NC(=O)CCCOc1cccc(OCCCC(=O)N[C@H](C(=O)N[C@@H](CC(C)C)C(=O)N[C@H](C(=O)O)C(C)C)C(C)O)c1)C(C)O)C(=O)N[C@H](C(=O)O)C(C)C` (stereo not given in full), the concentration for half-maximal inhibition (IC50) entry is on record as “Not Active”. With `CC[C@@H](C)[C@H](NC(=O)[C@H](CCC(N)=O)NC(=O)CCCOc1cccc(OCCCC(=O)N[C@@H](CCC(N)=O)C(=O)N[C@H](C(=O)OC)[C@H](C)CC)c1)C(=O)OC`, the IC50 result is recorded as “Not Active”. The same measure, in the same setting: then `COC(=O)[C@@H](NC(=O)[C@H](CC(C)C)NC(=O)[C@@H](NC(=O)CCCOc1ccc2ccc(OCCCC(=O)N[C@H](C(=O)N[C@@H](CC(C)C)C(=O)N[C@H](C(=O)OC)C(C)C)C(C)O)cc2c1)C(C)O)C(C)C` (stereo not given in full), with “Not Active”; and `COC(=O)CCCOc1ccc2ccc(OCCCC(=O)N[C@H](C(=O)N[C@@H](CC(C)C)C(=O)N[C@@H](Cc3ccc(O)cc3)C(=O)OC)C(C)O)cc2c1` (stereo not given in full), with “Not Active”; and `COC(=O)[C@H](Cc1ccc(O)cc1)NC(=O)[C@H](CC(C)C)NC(=O)[C@@H](NC(=O)CCCOc1ccc2ccc(OCCCC(=O)N[C@H](C(=O)N[C@@H](CC(C)C)C(=O)N[C@@H](Cc3ccc(O)cc3)C(=O)OC)C(C)O)cc2c1)C(C)O` (stereo not given in full), with “Not Active”.

As to `CC[C@H](C)[C@H](NC(=O)[C@H](CCC(N)=O)NC(=O)CCCOc1cccc(OCCCC(=O)N[C@@H](CCC(N)=O)C(=O)N[C@H](C(=O)N[C@H](C(=O)N[C@@H](CC(C)C)C(=O)OC)C(C)O)[C@@H](C)CC)n1)C(=O)N[C@H](C(=O)N[C@@H](CC(C)C)C(=O)OC)C(C)O` (stereo not given in full), the half-inhibitory concentration (IC50) result was “Not Active”.

Take `COC(=O)CCCOc1ccc2ccc(OCCCC(=O)N[C@H](C(=O)N[C@@H](CC(C)C)C(=O)N[C@H](C(=O)OC)C(C)C)C(C)C)cc2c1`: the IC50 result is on record as “Not Active”. On to `COC(=O)[C@@H](NC(=O)[C@@H](NC(=O)[C@H](CC(C)C)NC(=O)[C@@H](NC(=O)CCCOc1ccc2ccc(OCCCC(=O)N[C@H](C(=O)N[C@@H](CC(C)C)C(=O)N[C@H](C(=O)N[C@H](C(=O)OC)C(C)C)C(C)C)[C@@H](C)O)cc2c1)[C@@H](C)O)C(C)C)C(C)C` (I: TLVV-OMe / II: TLVV-OMe; linker I:N-II:N via Naphthalene(2,7-(OC3H6CO)2)), for which the IC50 entry is “Not Active”. The same measure, in the same setting: the result for `CC[C@H](C)[C@H](NC(=O)[C@H](CCC(N)=O)NC(=O)CCCOc1ccc2ccc(OCCCC(=O)N[C@@H](CCC(N)=O)C(=O)N[C@H](C(=O)N[C@H](C(=O)N[C@@H](CC(C)C)C(=O)OC)C(C)O)[C@@H](C)CC)cc2c1)C(=O)N[C@H](C(=O)N[C@@H](CC(C)C)C(=O)OC)C(C)O` (stereo partly drawn) (I: QI[Thr(3ξ)]L-OMe / II: QI[Thr(3ξ)]L-OMe; linker I:N-II:N via Naphthalene(2,7-(OC3H6CO)2)) reads “Not Active”; that for `COC(=O)[C@@H](NC(=O)[C@@H](NC(=O)CCCOc1cccc(OCCCC(=O)N[C@H](C(=O)N[C@H](C(=O)OC)C(C)C)C(C)O)n1)C(C)O)C(C)C` (stereo not given in full), “Not Active”. The same measure, in the same setting: the result for `CC(C)C[C@H](NC(=O)[C@@H](NC(=O)CCCOc1ccc2ccc(OCCCC(=O)N[C@H](C(=O)N[C@@H](CC(C)C)C(=O)N[C@H](C(=O)OCc3ccccc3)C(C)C)C(C)O)cc2c1)C(C)O)C(=O)N[C@H](C(=O)OCc1ccccc1)C(C)C` (stereo not given in full) reads “Not Active”; that for `CC[C@H](C)[C@H](NC(=O)[C@H](CCC(N)=O)NC(=O)CCCOc1ccc2ccc(OCCCC(=O)OC)cc2c1)C(=O)N[C@H](C(=O)N[C@@H](CC(C)C)C(=O)OC)C(C)O` (stereo partly drawn) (X1-QI[Thr(3ξ)]L-OMe), “Not Active”; that for `CC[C@@H](C)[C@H](NC(=O)[C@H](CCC(N)=O)NC(=O)CCCOc1ccc2ccc(OCCCC(=O)N[C@@H](CCC(N)=O)C(=O)N[C@H](C(=O)OC)[C@H](C)CC)cc2c1)C(=O)OC`, “Not Active”. Same read-out and setting: the result for `COC(=O)[C@@H](NC(=O)[C@H](CC(C)C)NC(=O)[C@@H](NC(=O)CCCOc1cccc(OCCCC(=O)N[C@H](C(=O)N[C@@H](CC(C)C)C(=O)N[C@H](C(=O)OC)C(C)C)C(C)C)c1)C(C)C)C(C)C` reads “Not Active”.

For a further test, the target named is Human immunodeficiency virus type 1 protease (Human immunodeficiency virus 1) (UniProt Q72874). Kind of test: The compound was tested for HIV-1 protease inhibitory activity against plasmid pET9c-PR expressing HIV-1 protease. activity is expressed as Kid value. In a few lines: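 Dissociative (antidimer) inhibition was analysed by the Zhang kinetic method. Fluorogenic substrate was held at 5.2 μM ([S]0 ≪ Km, Km = 103 μM), with at least five HIV-1 protease (pET9c-PR) levels (2.37–11.8 nM) at several inhibitor concentrations. Runs were at pH 4.7 acetate buffer, 30 °C, fluorescence 340/490 nm. Kid was taken from regression fits of [E]0/√vi versus √vi.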
The compound `COC(=O)[C@@H](NC(=O)[C@H](CC(C)C)NC(=O)[C@@H](NC(=O)CCCOc1ccc2ccc(OCCCC(=O)N[C@H](C(=O)N[C@@H](CC(C)C)C(=O)N[C@H](C(=O)OC)C(C)C)C(C)C)cc2c1)C(C)C)C(C)C` yielded a Kid of 0.56 µM.

The compound `COC(=O)[C@H](CC(C)C)NC(=O)[C@H](CC(C)C)NC(=O)CNC(=O)CCCOc1cccc(OCCCC(=O)NCC(=O)N[C@@H](CC(C)C)C(=O)N[C@@H](CC(C)C)C(=O)OC)n1` showed a Kid of 4.5 µM. In turn, `COC(=O)[C@H](Cc1ccccc1)NC(=O)[C@H](CC(N)=O)NC(=O)[C@H](CC(C)C)NC(=O)[C@@H](NC(=O)CCCOc1ccc2ccc(OCCCC(=O)N[C@H](C(=O)N[C@@H](CC(C)C)C(=O)N[C@@H](CC(N)=O)C(=O)N[C@@H](Cc3ccccc3)C(=O)OC)C(C)O)cc2c1)C(C)O` (stereo not given in full) (I: [Thr(3ξ)]LNF-OMe / II: [Thr(3ξ)]LNF-OMe; linker I:N-II:N via Naphthalene(2,7-(OC3H6CO)2)) showed a Kid of 1 µM. Still for that read-out and setting: the result for `CC[C@@H](C)[C@H](NC(=O)[C@@H](NC(=O)CCCOc1cccc(OCCCC(=O)N[C@H](C(=O)N[C@H](C(=O)N[C@H](C(=O)OC)C(C)C)[C@H](C)CC)C(C)O)n1)C(C)O)C(=O)N[C@H](C(=O)OC)C(C)C` (stereo not given in full) reads 1.4 µM.

The next test shares this target. The test can be described thus: The compound was tested for HIV-1 protease inhibitory activity against plasmid pET9c-PR expressing HIV-1 protease at 4.5 uM. In a few lines: (§1)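 Recombinant HIV-1 protease (expressed from pET9c-PR), 7.5 nM final, prediluted in buffer with 1 mg/mL BSA. Inhibitor was mixed with fluorogenic substrate (5.2 μM final) and the reaction started with enzyme. Fluorescence rise at 490 nm (excitation 340 nm) was followed for 5 min at 30 °C.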
For the compound `COC(=O)CCCOc1ccc2ccc(OCCCC(=O)N[C@H](C(=O)N[C@@H](CC(C)C)C(=O)N[C@H](C(=O)OC)C(C)C)C(C)O)cc2c1` (stereo not given in full), the inhibition is 30%.

The next test has the same target. Kind of test: The compound was tested for HIV-1 protease inhibitory activity against plasmid pET9c-PR expressing HIV-1 protease at 6.7 uM. The gist of the method: as §1
In turn, `COC(=O)[C@@H](NC(=O)[C@H](CC(C)C)NC(=O)[C@@H](NC(=O)CCCOc1cccc(OCCCC(=O)N[C@H](C(=O)N[C@@H](CC(C)C)C(=O)N[C@H](C(=O)OC)C(C)C)C(C)O)n1)C(C)O)C(C)C` (stereo not given in full) yielded an inhibition of 30%.

The target is the same in the next test. Kind of test: The compound was tested for HIV-1 protease inhibitory activity against plasmid pET9c-PR expressing HIV-1 protease at 7 uM. The gist of the method:
as §1
`COC(=O)CCCOc1ccc2ccc(OCCCC(=O)N[C@H](C(=O)N[C@@H](CC(C)C)C(=O)N[C@@H](CC(N)=O)C(=O)N[C@@H](Cc3ccccc3)C(=O)OC)C(C)O)cc2c1` (stereo not given in full) (X1-[Thr(3ξ)]LNF-OMe) yielded an inhibition of 30%.
